Data: ChEMBL document CHEMBL4513216, “Probing the Open Global Health Chemical Diversity Library for Multistage-Active Starting Points for Next-Generation Antimalarials” (ACS Infect Dis, 2020)

Test: Toxicity liver stage against HepG2, at 10uM
Format: cell-based
Design: test concentration 10 uM, cell line HepG2-A16-CD81EGFP
Conditions: human, HepG2-A16-CD81EGFP cells; read-out: INHIBITION
Procedure, shortened: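 Uninfected HepG2-A16-CD81EGFP cells, 3 × 10^3 per well, 1536-well, plated on prespotted compound at 10 μM final, parasite-free screening media added to match infected plates; puromycin 10 μM positive, DMSO 0.5% negative; run in parallel with 48 h PbLuc assay at 37 °C, 5% CO2; viability by CellTiter-Glo luminescence, normalized to controls.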

SMILES | cytotoxicity at 10 µM
CCNC(=O)COc1cc(CC)c2c(C)nn(-c3ccc(C)cc3)c2n1 | 0.409%
CC(C)CCN1C(=O)c2ccc(C(=O)NCCc3c[nH]cn3)cc2C1=O | -12.5%
COCCCNC(=O)Cc1cc(-c2ccc3c(c2)OCO3)on1 | 57.7%
N#Cc1ccc(OC2CCN(C(=O)Cc3cccs3)CC2)nc1 | 1.96%
CCS(=O)(=O)NCc1nc(C)cc(N2CCOCC2)n1 | -0.978%
O=C([C@@H]1COC[C@H]2CN(CC3CCCC3)C[C@H]21)N1CCOCC1 | 14.9%
CC(=O)NCC(=O)N1Cc2cc(C#N)ccc2C1c1cnco1 (stereo unspecified) | 1.06%
O=S(=O)(c1cccnc1)N1C[C@@H]2COC[C@]2(COCC2CC2)C1 | 4.83%
Cc1ccc(CN2Cc3c(cnn3C)C(COCC3CC3)C2)s1 (stereo unspecified) | 3.91%
COc1ccc(N2CCCC3(C2)CN(c2nncs2)CCO3)cc1 (stereo unspecified) | 4.17%
CCc1nn(-c2cc(Oc3cc(C)ccc3C)nc(C)n2)c(N)c1C#N | 58.4%
Cn1c(N)c2c(=O)n(C)c(-c3ccc(Cl)cc3Cl)cc2c(C#N)c1=O | -5.43%
Cc1nnsc1C(=O)N1CCC(c2nc3ccccc3[nH]2)CC1 | 2.5%
O=C1CNc2ncnc(Nc3cnn(Cc4ccc(F)cc4)c3)c2N1 | 6.85%
CN(C)c1cc(C2CCCN(C(=O)c3noc4c3CCCC4)C2)ccn1 (stereo unspecified) | -12.3%
CN1CCCC(c2cncc(-c3cccc(C(F)(F)F)c3)n2)C1 (stereo unspecified) | 8.92%
COCc1ccc(C(=O)N2CCC(c3cc4nccnc4[nH]3)CC2)cc1 | -39%
CC(C)c1cc(NC(=O)CNC2CCc3ncnn3C2)on1 (stereo unspecified) | 4.44%
O=C(c1cnc2n1CCCC2)N1CCCC1 | -10.6%
O=c1n(CCNc2cccc3ccccc23)nc2ccccn12 | 0.392%
O=S(=O)(N1CCC(n2cccc2)CC1)N1CCCC1c1ccco1 (stereo unspecified) | 12.7%
CC(=O)NC1CCCN(c2nc3ccccc3cc2CO)C1 (stereo unspecified) | -50.1%
CCc1noc(C(C)N2CCN(Cc3noc(C4CC4)n3)CC2)n1 (stereo unspecified) | -2.13%

SMILES | cytotoxicity at 10 µM
CN(c1ncc(S(N)(=O)=O)s1)C1CCc2ccccc2C1 (stereo unspecified) | 11.1%
CC(C)Oc1ncccc1CNC(=O)N1CCOCC1 | -40.6%
CCN(CC)CC(=O)N1CCN(CCCc2ccncc2)CC1 | -60.5%
N#Cc1ncn(CCS(=O)(=O)c2ccccc2)n1 | 1.18%
CCOCCN1CCN(CC(=O)N2CCCC2)CC1C (stereo unspecified) | -3.82%
CC(C)(C)c1cnc(CN2CCC(CN3CCOCC3)CC2)o1 | 3.63%
CC(C)(C)OC(=O)NCCc1csc(N2CCCC2)n1 | 24.9%
Cc1ccsc1C(=O)NC1CCN(c2cnn(C)c2)C1=O (stereo unspecified) | -7.11%
CN1CCN(C(CNC(=O)c2ccc(Cl)cc2F)c2cccs2)CC1 (stereo unspecified) | 84.6%
CC(C)C(O)C1(CNC(=O)Nc2ccc(CN3CCOC3=O)cc2)CC1 (stereo unspecified) | -5.09%
O=C(Nc1ccnc(OC2CCOC2)c1)c1ccccc1Cl (stereo unspecified) | 8.5%
COCCNC(=O)Nc1cccc2c1CCN(S(C)(=O)=O)C2 | 7.37%
CCc1nccn1C1CCCN(C(=O)c2ccnc(N(C)C)c2)C1 (stereo unspecified) | 0.795%
N#CCCCOc1cccnc1NC(=O)Cc1ccccc1F | -2.27%
O=C(C[S+]([O-])Cc1ccc(F)cc1Cl)NC1CCCC1 (stereo unspecified) | 9.5%
Cc1cc(SC(C)(C)C)ccc1NC(C)C(=O)NC(N)=O (stereo unspecified) | -5.36%
CC1CN(C)CCN1C(=O)c1ccc(-n2cnnc2)cc1 (stereo unspecified) | 2.84%
CC(C)(C)OC(=O)NC(C)(C(N)=O)c1cccc(Cl)c1 (stereo unspecified) | 18.3%
Cc1nc(C)c(C(=O)N2CCN(CCOc3ccccc3C)CC2)o1 | 1.72%
CO[C@H]1CN(C(=O)OC(C)(C)C)CC1NCc1ccoc1 (stereo partly specified) | -51.8%
CC(NCC(=O)Nc1ccc(N2CCCCCC2)cc1)c1cccs1 (stereo unspecified) | 1.8%
CC(=O)NC1CCCN(Cc2ccc(-n3ccnc3)cc2)C1 (stereo unspecified) | -57.4%
Cc1ncccc1NC(=O)c1nc2c(n1C)CCN(C(=O)C1CC1)C2 | -99.6%

SMILES | cytotoxicity at 10 µM
CNC(=O)c1ncn2c1CN(CCC(C)C)S(=O)(=O)c1ccccc1-2 | -78.8%
CCc1ncnc2c1CCN(C(=O)c1cccn1C)CC2 | -73.5%
O=C(c1ccncn1)N1C[C@H]2CCC[C@@]2(COCC2CCOCC2)C1 | -79.2%
CCNc1nc2c(s1)C(=O)CN(C(=O)NCc1ccccc1)C2 | 59.1%
CN(Cc1ccncc1)CC1CCCN(CCc2ccc(Cl)cc2)C1 (stereo unspecified) | 1.06%
CN(C)c1cnn(CC(=O)N2CCN(Cc3cccs3)CC2)c(=O)c1 | 1.72%
CS(=O)(=O)NCC(=O)N[C@H]1CN(CC2CC2)C[C@@H]1c1ccccc1 | -0.29%
Cc1ccc2[nH]c(CNC(=O)C3CC4(CCNCC4)CN3C)nc2c1C (stereo unspecified) | -9.66%
CCc1nc(CCn2ccnc2-c2nccn2C)no1 | -50.2%
COc1cccc(C(=O)N2CCN(C(=O)CCCc3cn[nH]c3)CC2)c1 | -1.3%
COCCc1noc(C2CCCN(c3nc(N)nc4c3CCCC4)C2)n1 (stereo unspecified) | 48.1%
Cc1n[nH]c(C)c1CCCNCc1cn(CCC(N)=O)c2ccccc12 | 8.45%
CC(=O)N[C@@H]1CN(c2nc(CO)cs2)C[C@H]1c1ccc(C)o1 | -47%
CC(c1cccs1)N(C)Cc1cnc(-c2ccccn2)nc1 (stereo unspecified) | -6.3%
Cc1cccn2c(CNC(C)CCc3ccc(O)cc3)cnc12 (stereo unspecified) | 1.95%
CN(C)Cc1csc(-c2nccn2Cc2ccsc2)c1 | -2.47%
CCN1CC(C(=O)NCc2nn(CC)c3ccccc23)CCC1=O (stereo unspecified) | -5.83%
O=C(CO)N1CCCC(N2CCN(c3ccccc3F)CC2)C1 (stereo unspecified) | -49.1%
COc1cccc(N2CCN(C(C(=O)O)c3ccc(OC)nc3)CC2)c1 (stereo unspecified) | 14.5%
CCc1nc(NCCc2c(C)nn(CC)c2C)c2cnn(C)c2n1 | 9.33%
CCCc1nc(NCc2c(C)nn(CCC)c2C)c2cnn(C)c2n1 | 9.66%
N[C@H]1CCCN(S(=O)(=O)c2ccc(C(=O)NCC(F)F)cc2)C1 | -0.566%
Cc1ccnc(CC(C)N(C)c2cc(CN)nc(C)n2)c1 (stereo unspecified) | -48.9%

SMILES | cytotoxicity at 10 µM
O=C(Nc1nncs1)N1CCC(CCO)CC1 | -2.48%
Cc1cccnc1CC(C)Nc1nc(N)nc2c1CCNC2 (stereo unspecified) | 2.09%
Cc1nnsc1C(=O)NCc1cccnc1N1CCCC(O)C1 (stereo unspecified) | 1.91%
NC1CCN(C2CCN(c3ccc(-c4ccco4)cc3)CC2)CC1 | 1.03%
CN(CCc1ccccn1)C(=O)c1cn2c(n1)CNCC2 | -43.5%
Cc1ccc(Sc2ccc(CN3CCC4(CC3)NCCNC4=O)o2)cc1 | -6.71%
COc1ccccc1OC1CN(C(=O)c2ccccc2C(C)=O)C1 | 7.6%
CCCN(CCOC)C(=O)c1cc(Cn2c(C)nc3ccccc32)[nH]n1 | 21.8%
Cc1ccnc(NCc2cn3nc(C)sc3n2)n1 | -0.449%
Cc1ccnc(NCCSc2nccn2C)n1 | -42%
Cc1cc(N2CCCN(C(=O)Cc3ccc(O)c(Cl)c3)CC2)ccn1 | -17.3%
COc1ncc(C2(O)CCN(Cc3ccccc3O)CC2)c(OC)n1 | 2.33%
CN(Cc1noc(C(C)(C)C)n1)C1CCCN(c2cccnn2)C1 (stereo unspecified) | -7.96%
CCN(CC1CCOC1)C(=O)c1ccc(N2CCOCC2)c(F)c1 (stereo unspecified) | -2.45%
CCc1nc(CN(C(C)=O)C2CCN(CCc3ccncc3)C2)no1 (stereo unspecified) | -22.3%
Cc1ccnc(NC(=O)c2[nH]nc(C(C)C)c2Br)c1 | 12.9%
COc1cc(C(=O)N2CCCS2(=O)=O)ccc1OC(C)C | -17.6%
Clc1ccc(OCCCN2CCOC(Cn3cncn3)C2)cc1 (stereo unspecified) | -10%
COC(=O)c1cccn1C1CCN(Cc2cnc3ccccn23)CC1 | -8.86%
O=C(NCCNc1cnccn1)N1CCN(Cc2cccnc2)CC1 | 4.07%
Cc1noc(C(C)C)c1C(=O)NCCCN1CCCC1 | -13.5%
Cn1cc(CC(=O)N2CCC(Nc3cccnn3)CC2)c2ccccc21 | -9.24%
CCC(=O)N1CCC2(CC1)COCCN2Cc1ccc(F)cc1 | -76.5%

SMILES | cytotoxicity at 10 µM
Cc1ccc(CN2CCCC3(COCCN(Cc4c[nH]nn4)C3)C2)s1 (stereo unspecified) | -1.31%
COCC1CN(C(=O)Cc2ccccn2)Cc2ncnn2C1 (stereo unspecified) | -2.47%
CCN1CCC2(C1)CN(S(=O)(=O)c1cn(C)cn1)C2 | -109%
c1ccc(-c2ncc3c(n2)C2(CCN(CC4CC4)C2)COC3)cc1 (stereo unspecified) | 0.975%
O=C([C@H]1CCCO1)N1CCCC2(COCCN(c3ccccc3)C2)C1 (stereo partly specified) | 13.9%
CC(C)NC(=O)C1(CC2CC(c3ccc(F)cc3)=NO2)CCNCC1 (stereo unspecified) | -8.54%
Cn1cnc2c1C(COCC1CCOCC1)CN(C(=O)c1ccco1)C2 (stereo unspecified) | -75.5%
Cc1cccc(CN2C[C@@H]3COC[C@]3(CNC(=O)C3CCC3)C2)c1 | -112%
CC(=O)N1CCCCCC1C1CCN(Cc2nnc(C(C)(C)C)o2)CC1 (stereo unspecified) | -42.3%
CNC(=O)COC1COC2(CCN(c3ccc(C#N)cc3)CC2)C1 (stereo unspecified) | -75.7%
CN(C)C1CCC2(CCN(Cc3nccn3C)CC2)c2ccccc21 (stereo unspecified) | 5.64%
CCCS(=O)(=O)N1C[C@@H]2CN(Cc3cnn(C)c3)CCO[C@@H]2C1 | 0.835%
CN(C)c1ncnc2c1CCN(CC1CCOCC1)CC2 | -69.6%
Cc1ccc(C(=O)N2Cc3c(CN4CCCCC4)nn(C)c3C2)cc1C | -2.81%
Cc1cccc(N2CC[C@@H]3CN(Cc4csc(C)n4)CCO[C@@H]3C2)n1 | -4.51%
CCS(=O)(=O)N1CCC2(CC1)CC(COC)N(c1ncccn1)C2 (stereo unspecified) | 5.57%
CC(C)Cn1cc2nc(N3CCC(O)CC3)[nH]cc-2c1=O | 5.92%
COCCN1C[C@@H]2CC[C@H]1CN(C(=O)c1ccc(Cl)cc1)C2 | -8.03%
O=C(NC1CCC1)[C@H]1C[C@H]2CN(CC3CC3)C[C@@H]1O2 | 7.55%
